# Compound activity from PubChem BioAssay.
# Only some compounds are listed: those with a hit (about 4.9% of all), similar ones and a draw of the others.
# STAT3 inh-1: STAT3 signaling inhibition; U3A cells, IL-6 STAT3-luciferase reporter, luminescence; host cell line lacks STAT1; inhibition, % at 5.5 µM; 0.89% of 190,000 active; AID 862;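 active = inhibition above the mean inhibition across all screened compounds plus 3 SD, cut at about 44% in these data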;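 note: 0% = DMSO only wells and 100% = 100 µM nifuroxazide control wells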
# STAT3 activator: increases IL-6 driven STAT3 reporter signal | activation (% of control), % at 5.6 µM | U3A cells, IL-6 STAT3-luciferase reporter, luminescence; 100% = signal with IL-6 EC80 alone | 0.91% of 190,000 active;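 active = activation above the screen-wide mean of compound activation plus 3 SD, cut at about 130% in these data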;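 note: 0% = background luminescence of wells with medium and substrate only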
#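 Detection: reporter luminescence signal / Assay system: STAT1-lacking human U3A cells, STAT3 luciferase reporter / Incubation: compound pre-incubation 1 h before IL-6, then 6 h stimulation at 37 °C / Control set: IL-6-only high control / Read-out: % activation relative to IL-6 control / Probe or stimulus: Interleukin-6, 33 ng/mL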
# APP 5'UTR act: activates APP 5'UTR luciferase reporter. SH-SY5Y APP 5'UTR luciferase reporter, luminescence; zero percent = DMSO vehicle wells. activation, % at 2 µM. 1% of 190,000 active. AID 1276;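 active = activation above a set limit, based on mean plus 3 SD of controls, cut at about 140% in these data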
# STAT1 inh: inhibitors of IFN-gamma induced STAT1 signaling. NIH 3T3 STAT1-luciferase reporter, luminescence. inhibition, % at 5.5 µM. 0.35% of 200,000 active;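 active = inhibition above a set limit, the mean inhibition across all tested compounds plus 3 SD, cut at about 34% in these data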;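 note: 0% = IFN-gamma with DMSO and 100% = IFN-gamma with 300 µM nifuroxazide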
# STAT1 act: activators of IFN-gamma induced STAT1 signaling; NIH 3T3 STAT1-luciferase reporter, luminescence; 100% = IFN-gamma alone, no compound; activation (% of control), % at 5.5 µM; 2.6% of 200,000 active;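 active = activation above the screen-wide mean activation plus 3 SD, cut at about 130% in these data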;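 note: raw ratio to IFN-gamma control signal so 100% means no change and 0% no light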
# NF-kB neuron act: NF-kB expression increase, human neuronal cells | NF-kB reporter expression; stronger effect = higher value | fold change at 12.5 µM | 1.6% of 190,000 active; in the data active = fold change above about 3.3
# STAT3 inh-2: confirmation of STAT3 signaling inhibitors; shares compounds with STAT3 inh-1; U3A cells, IL-6 STAT3 luciferase reporter, luminescence; cell line lacks STAT1; inhibition, % at 5.7 µM; 45% of 1,200 active;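 active = inhibition above the hit cutoff computed for the primary STAT3 screen, cut at about 44% in these data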;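 note: 0% = IL-6 plus DMSO and 100% = IL-6 plus nifuroxazide control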
# NFkB inh 2: inhibits NF-kappaB, counter-screen to STAT3 inhibitors | shares compounds with STAT3 inh-1 | HEK293T NF-kB luciferase reporter, TNF-alpha induced | inhibition, % at 5.7 µM | 36% of 1,200 active;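 active = inhibition above the mean of solvent-only control wells plus 3 SD, cutoff set per campaign, cut at about 13% in these data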;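 note: 0% = TNF-alpha with DMSO and 100% = TNF-alpha with MG high control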
# STAT1 inh 2: counter-screen for STAT3 inhibitors: STAT1 inhibition; shares compounds with STAT3 inh-1; inhibition, % at 5.7 µM; NIH 3T3 STAT1-luciferase reporter, IFN-gamma induced, luminescence; AID 1317; 27% of 1,200 active;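 active = inhibition above the mean plus 3 SD of solvent-only control wells, limit set per screening run, cut at about 16% in these data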;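 note: 0% = DMSO with IFN-gamma and 100% = nifuroxazide control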
# Starred values were filed as active, the others as inactive; x = not tested or not shown.
SMILES,STAT3 inh-1,STAT3 activator,APP 5'UTR act,STAT1 inh,STAT1 act,NF-kB neuron act,STAT3 inh-2,NFkB inh 2,STAT1 inh 2
CC(=O)c1sc2nc(-c3cccs3)ccc2c1N,-5,108,74,-21,120,2,x,x,x
Cc1csc(SCC(=O)c2c(N)n(CC(C)C)c(=O)n(C)c2=O)n1,49*,62,-9,16,85,0.79,49*,-2,20*
CCOc1cc(C(=O)Nc2cc(C)on2)cc(OCC)c1OCC,3,100,10,5,95,0.99,x,x,x
CC1(C)Oc2ccc(NC(=O)C3COc4ccccc4O3)cc2O1 (stereo not drawn),64*,46,168*,-22,120,4.9*,26,-15,-85
O=C(Cc1ccc(Cl)cc1)Nc1ccncc1,52*,58,-9,23,77,0.88,55*,17*,21*
Cc1nc(NC(=O)c2ccccc2[N+](=O)[O-])sc1C(=O)N(C)C,28,81,-11,2,98,1.4,x,x,x
C[n+]1cccc(C(=O)NNC(=O)C23CC4CC(CC(C4)C2)C3)c1,7,97,-15,-5,103,1.5,x,x,x
O=C(Nc1ccc2c(c1)OCO2)N1CCN(Cc2ccco2)CC1,45*,67,101,7,93,2.1,9,-11,-2
O=C(COC(=O)CNC(=O)c1ccccc1)Nc1nc(-c2ccccc2)cs1,-3,105,3,-17,115,1.9,x,x,x
O=C(Nc1cccc(O)c1)C(=O)Nc1ccccn1,71*,42,155*,-23,120,2.9,51*,-9,-12
COc1ccc(-c2nc3ccccc3[nH]2)cc1,60*,50,185*,15,86,5*,37,2,-45
Cc1ccc2nc(-c3ccccc3N)[nH]c2c1,67*,47,198*,21,78,1.1,12,-37,-149
Cc1ccc(-c2cc(-c3ccccc3)no2)c(O)c1,49*,56,276*,-14,113,3.7*,7,18*,-21
CN1/C(=C\C(=O)C[n+]2ccc3ccccc3c2)C(C)(C)c2ccccc21,73*,41,20,6,95,0.79,74*,1,3
Cc1ccc2nc(-c3cccc(N)c3)oc2c1,55*,57,x,20,82,3.9*,17,-10,-110
C/C(=N/NC(=O)c1ccccn1)c1ccco1,44*,66,111,-9,108,2,11,-16,-43
Nc1cc(-c2ccc(Br)cc2)nn1Cc1ccccc1,67*,46,1,-27,123,2.1,58*,7,-35
Cc1cc(C(=O)CSc2nc(N)cc(=O)[nH]2)c(C)n1CCc1ccc(F)cc1,46*,63,0,19,83,0.81,41,6,13
Cc1cc(C(=O)Nc2nc3c(s2)CCCC3)cs1,52*,60,119,-37,136*,6.4*,21,-41,-137
CNC(=S)Nc1cccc(C(C)=O)c1,3,101,-4,-8,105,1.1,x,x,x
COC(=O)c1ccc(C(=O)NC(=S)Nc2nc3c(s2)CCCC3)cc1,-2,107,22,-27,124,1.7,x,x,x
COC1=C(N)C(=O)c2nc(-c3nc(C(=O)O)c(C)c(-c4ccc(OC)c(OC)c4O)c3N)ccc2C1=O,106*,9,-95,29,74,0.3,103*,97*,85*
CC(=O)N1CCc2cc(S(=O)(=O)NC3CCCc4ccccc43)ccc21 (stereo not drawn),48*,62,1,19,83,0.7,46*,1,9
CC(C)CC(CO)N1CCN(C(=O)c2cccc(C(F)(F)F)c2)CCC1=O (stereo not drawn),2,96,-5,-2,102,1.1,x,x,x
O=C(Nc1ccc(-c2nc3ccccc3s2)cc1)C1=COCCO1,54*,55,102,-30,126,1.4,77*,60*,31*
SMILES,STAT3 inh-1,STAT3 activator,APP 5'UTR act,STAT1 inh,STAT1 act,NF-kB neuron act,STAT3 inh-2,NFkB inh 2,STAT1 inh 2
CC(C)COc1ccc(C(=O)Nc2scc(-c3ccc(Cl)cc3Cl)c2C(N)=O)cc1,49*,67,-10,-1,101,0.82,36,11,1
Cc1ncsc1CCC(=O)N1CCCC(C(=O)c2ccc3c(c2)OCO3)C1 (stereo not drawn),6,98,32,-11,108,1.3,x,x,x
O=C(Nc1cccc(Cl)c1)c1cc(S(=O)(=O)NCCc2ccc(Cl)cc2)ccc1F,-13,107,8,0,100,1,x,x,x
O=C(COC(=O)Cn1cnc2ccccc21)Nc1ccc2c(c1)OCCO2,8,97,2,-5,104,0.97,x,x,x
CN(C)S(=O)(=O)c1ccc(C(=O)N2CCN(S(=O)(=O)c3cccs3)CC2)cc1,-2,103,-5,15,86,1.1,x,x,x
Cn1c(-c2ccccc2)cnc1SCC(=O)N1CCCCC1,66*,47,108,22,80,1.9,41,0,-46
O=C1c2ccccc2CN1CCNC(=S)NC1CCCCC1,11,97,13,-17,115,1.3,x,x,x
COc1cccc(OC)c1C(=O)NNC(=O)c1cccc(COc2ccc3c(c2)CCC3)c1,53*,55,79,26,76,2.5,35,23*,21*
Cc1ccc2nc(SC(C(=O)c3ccccc3)c3ccccc3)nc(C)c2c1 (stereo not drawn),-3,103,-2,-2,102,1.2,x,x,x
COc1cccc(Cn2c(C3CC3)nc3ccc(NC(=O)c4ccco4)cc3c2=O)c1,22,83,31,-12,111,0.79,x,x,x
O=C(Nc1ccccc1)/C(=C/c1ccc2c(c1)OCO2)NC(=O)c1ccco1,-7,104,-11,-3,102,1.1,x,x,x
CSCCC(=O)Nc1nc(-c2ccccn2)cs1,-1,105,-7,-6,105,0.95,x,x,x
COc1ccc(N/C=C\C(=O)c2ccc(Br)cc2)cc1OC,6,95,42,-15,113,1.7,x,x,x
CCCCCC(=O)N/N=C(\C)c1ccccn1,10,100,2,-9,108,0.74,x,x,x
NC(=O)/C(=C/c1ccc2c(c1)OCO2)NC(=O)c1ccco1,20,87,-4,-2,102,0.96,x,x,x
